Results as given in ChEMBL document CHEMBL4823271, “Synthesis and structure-activity relationship of new chalcone linked 5-phenyl-3-isoxazolecarboxylic acid methyl esters potentially active against drug resistant Mycobacterium tuberculosis” (Eur J Med Chem, 2021).
Converted amounts (≈) assume the structure as drawn. The source made the active and inactive calls. The calls are words filed in the database; no cut-off is given here.

Legend:
[1] = system: Mycobacteroides abscessus; test: Antimycobacterial activity against Mycobacterium abscessus ATCC 19977 assessed as visible growth inhibition incubated for 16 to 18 hrs; format: functional, organism-based; conditions: time 16-18 hrs
[2] = Cytotoxicity against African green monkey vero cells assessed as reduction in cell viability measured after 72 hrs by MTT assay; format: cell-based; conditions: chlorocebus sabaeus
Outline: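 Vero cells seeded at ~10³ cells/well and grown 24 h at 37 °C, 5% CO₂, then exposed to compound (100 to 5 mg/l) for 72 h. MTT was added […] for 4 h and formazan dissolved in DMSO. CC50 is the lowest concentration giving 50% viability reduction. Doxorubicin was the positive control, run in triplicate.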

[3] = Selectivity index, ratio of CC50 for African green monkey Vero cells to MIC for Antitubercular activity against Mycobacterium tuberculosis H37Rv; format: toxicity; conditions: read-out: Selectivity Index
Outline: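 Selectivity index calculated as Vero CC50 (MTT, 72 h) divided by the H37Rv MIC from the resazurin broth microdilution assay.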

[4] = system: Mycobacterium tuberculosis; test: Antitubercular activity against Mycobacterium tuberculosis H37Rv assessed as bacterial growth inhibition after 7 days by broth microdilution assay; format: functional; conditions: 168 h, dose 0.03-64 µg/ml, time 7 day
Outline: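 Compounds were tested in broth microdilution from 64 downward, incubated 37 °C for 7 days, then resazurin (PrestoBlue) added. MIC is the lowest concentration preventing the blue-to-pink change, run in triplicate, reporting the value obtained at least twice of three.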

Mycobacteroides chelonae = test: Antimycobacterial activity against Mycobacterium chelonae ATCC 35752 assessed as visible growth inhibition incubated for 16 to 18 hrs; format: functional, organism-based; conditions: time 16-18 hrs
[5] = system: Mycobacterium tuberculosis; test: Antimycobacterial activity against Mycobacterium tuberculosis H37Rv ATCC 27294 assessed as reduction in bacterial growth incubated for […] by broth microdilution assay; format: functional
[6] = system: Mycolicibacterium fortuitum; test: Antimycobacterial activity against Mycobacterium fortuitum ATCC 6841 assessed as visible growth inhibition incubated for 16 to 18 hrs; format: functional, organism-based; conditions: time 16-18 hrs
[7] = system: Mycobacterium tuberculosis; test: Antimycobacterial activity against Mycobacterium tuberculosis H37Rv assessed as reduction in CFU at 10 times MIC concentration measured up to 6 days by time kill assay; format: functional, organism-based; conditions: time day <=6
Outline: (§1)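 Time-kill: H37Rv at ~10⁵ CFU/mL in 96-well plates with compound at 1x or 10x MIC, 37 °C for 6 days. At time-points, samples were serially two-fold diluted in normal saline and plated on 7H11 agar with OADC. Colonies were counted after […] at 37 °C, and CFU/mL was plotted against time with and without compound.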

[8] = system: Mycobacterium tuberculosis; test: Antimycobacterial activity against Mycobacterium tuberculosis H37Ra; format: functional
[9] = system: Mycobacterium tuberculosis; test: Antimycobacterial activity against Mycobacterium tuberculosis H37Rv assessed as reduction in CFU at MIC concentration measured up to 6 days by time kill assay; format: functional, organism-based; conditions: time day <=6; outline: as §1

SMILES	Activity [1]	CC50 at 72 h [2] [µg/mL]	selectivity ratio [3]	MIC [4] [µg/mL]	Activity (Mycobacteroides chelonae)	MIC [5] [µg/mL]	Activity [6]	Activity [7]	MIC [8] [µg/mL]	Activity [9]
COC(=O)c1cc(-c2cccc(NC(=O)c3ccc(/C=C/C(=O)c4ccc(Cl)cc4)cc3)c2)on1	inactive	> 50	> 416	0.12 (≈ 0.246 µM)	inactive	0.12 (≈ 0.246 µM)	inactive			
COC(=O)c1cc(-c2cccc(NC(=O)c3ccc(/C=C/C(=O)c4ccc(OC)cc4OC)cc3)c2)on1	inactive	> 50	> 200	0.25 (≈ 0.488 µM)	inactive	0.25 (≈ 0.488 µM)	inactive			
CCCOc1ccc(C(=O)/C=C/c2ccc(C(=O)Nc3cccc(-c4cc(C(=O)OC)no4)c3)cc2)cc1	inactive	> 40	> 320	0.12 (≈ 0.235 µM)	inactive	0.12 (≈ 0.235 µM)	inactive	Active		
COC(=O)c1cc(-c2cccc(NC(=O)c3ccc(/C=C/C(=O)c4ccc(F)cc4F)cc3)c2)on1	inactive	> 40	> 333	0.12 (≈ 0.246 µM)	inactive	0.12 (≈ 0.246 µM)	inactive			
COC(=O)c1cc(-c2ccc(NC(=O)c3ccc(/C=C/C(=O)c4ccc(Cl)cc4)cc3)cc2)on1	inactive	> 80	> 1330	0.06 (≈ 0.123 µM)	inactive	0.06 (≈ 0.123 µM)	inactive			
COC(=O)c1cc(-c2cccc(NC(=O)c3ccc(/C=C/C(=O)c4ccccc4C)cc3)c2)on1	inactive	> 25	> 100	0.25 (≈ 0.536 µM)	inactive	0.25 (≈ 0.536 µM)	inactive			
COC(=O)c1cc(-c2cccc(NC(=O)c3ccc(/C=C/C(=O)c4cccc(Cl)c4)cc3)c2)on1	inactive	> 2.5	> 10	0.25 (≈ 0.513 µM)	inactive	0.25 (≈ 0.513 µM)	inactive			
COC(=O)c1cc(-c2cccc(NC(=O)c3ccc(/C=C/C(=O)c4ccc(C)cc4)cc3)c2)on1	inactive	> 80	> 160	0.5 (≈ 1.07 µM)	inactive	5 (≈ 10.7 µM)	inactive			
COC(=O)c1cc(-c2cccc(NC(=O)c3ccc(/C=C/C(=O)c4ccccc4Cl)cc3)c2)on1	inactive	> 25	> 100	0.25 (≈ 0.513 µM)	inactive	0.25 (≈ 0.513 µM)	inactive			
COC(=O)c1cc(-c2cccc(NC(=O)c3ccc(/C=C/C(=O)c4ccc(N5CCOCC5)cc4)cc3)c2)on1	inactive	> 20	> 40	0.5 (≈ 0.93 µM)	inactive	5 (≈ 9.3 µM)	inactive			
NNC(=O)c1ccncc1 [ISONIAZID]				0.03 (≈ 0.219 µM)		0.03 (≈ 0.219 µM)				
COc1cc(/C=C/c2cc(/C=C/c3ccc(OC)c(OC)c3)no2)ccc1O									0.09 (≈ 0.237 µM)	
CCOc1ccc(C(=O)/C=C/c2ccc(C(=O)Nc3cccc(-c4cc(C(=O)OC)no4)c3)cc2)cc1	inactive	> 40	> 160	0.25 (≈ 0.504 µM)	inactive	0.25 (≈ 0.504 µM)	inactive	Active		Active
CC[C@@H](CO)NCCN[C@@H](CC)CO [ETHAMBUTOL]				1 (≈ 4.89 µM)		1 (≈ 4.89 µM)				
COC(=O)c1cc(-c2cccc(NC(=O)c3ccc(/C=C/C(=O)c4ccc(Cl)cc4Cl)cc3)c2)on1	inactive	> 40	> 80	0.5 (≈ 0.959 µM)	inactive	0.5 (≈ 0.959 µM)	inactive			
COC(=O)c1cc(-c2cccc(NC(=O)c3ccc(/C=C/C(=O)c4ccc(CC(C)C)cc4)cc3)c2)on1	inactive	> 10	> 84	0.12 (≈ 0.236 µM)	inactive	0.12 (≈ 0.236 µM)	inactive			
CCOC(=O)c1cc(-c2cccc(NC(=O)c3ccc(/C=C/C(=O)c4ccc(Cl)cc4)cc3)c2)on1	inactive	> 80	> 160	0.5 (≈ 0.998 µM)	inactive	0.5 (≈ 0.998 µM)	inactive			
